Laboratory results: ChEMBL document CHEMBL1275589, “Molecular epidemiology, sequence types, and plasmid analyses of KPC-producing Klebsiella pneumoniae strains in Israel” (2010)
In brackets after ≈: the same amount, converted by molar mass.

Legend:
Klebsiella pneumoniae [1] = test: Antimicrobial activity against carbapenem-resistant KPC-2 producing Klebsiella pneumoniae 475 ST 277 expressing beta-lactamase SHV-27, CTX-M-15 and OXA-4 by agar dilution method; type: functional
Klebsiella pneumoniae [2] = test: Antimicrobial activity against carbapenem-resistant KPC-2 producing Klebsiella pneumoniae 475 transformant by agar dilution method; type: functional
Klebsiella pneumoniae [3] = test: Antimicrobial activity against carbapenem-resistant KPC-2 producing Klebsiella pneumoniae 469 ST 277 expressing beta-lactamase SHV-27, CTX-M-15 and OXA-4 by agar dilution method; type: functional
Klebsiella pneumoniae [4] = test: Antimicrobial activity against carbapenem-resistant KPC-2 producing Klebsiella pneumoniae 469 transformant by agar dilution method; type: functional
Klebsiella pneumoniae [5] = test: Antimicrobial activity against carbapenem-resistant KPC-2 producing Klebsiella pneumoniae 523 ST 340 expressing beta-lactamase TEM-1, SHV-11 and OXA-2 by agar dilution method; type: functional
Klebsiella pneumoniae [6] = test: Antimicrobial activity against carbapenem-resistant KPC-2 producing Klebsiella pneumoniae 523 transformant by agar dilution method; type: functional
Klebsiella pneumoniae [7] = test: Antimicrobial activity against carbapenem-resistant KPC-2 producing Klebsiella pneumoniae 588 ST 340 expressing beta-lactamase TEM-1 and SHV-11 by agar dilution method; type: functional
Klebsiella pneumoniae [8] = test: Antimicrobial activity against carbapenem-resistant KPC-2 producing Klebsiella pneumoniae 588 transformant by agar dilution method; type: functional
Klebsiella pneumoniae [9] = test: Antimicrobial activity against carbapenem-resistant KPC-2 producing Klebsiella pneumoniae 365 transformant by agar dilution method; type: functional
Klebsiella pneumoniae [10] = test: Antimicrobial activity against carbapenem-resistant KPC-2 producing Klebsiella pneumoniae 531 ST 376 expressing beta-lactamase SHV-1 by agar dilution method; type: functional
Klebsiella pneumoniae [11] = test: Antimicrobial activity against carbapenem-resistant KPC-2 producing Klebsiella pneumoniae 531 transformant by agar dilution method; type: functional
Klebsiella pneumoniae [12] = test: Antimicrobial activity against carbapenem-resistant KPC-2 producing Klebsiella pneumoniae 525 ST 376 expressing beta-lactamase SHV-1 by agar dilution method; type: functional
Klebsiella pneumoniae [13] = test: Antimicrobial activity against carbapenem-resistant KPC-2 producing Klebsiella pneumoniae 525 transformant by agar dilution method; type: functional
Klebsiella pneumoniae [14] = test: Antimicrobial activity against carbapenem-resistant KPC-2 producing Klebsiella pneumoniae 526 ST 376 expressing beta-lactamase SHV-1 by agar dilution method; type: functional
Klebsiella pneumoniae [15] = test: Antimicrobial activity against carbapenem-resistant KPC-2 producing Klebsiella pneumoniae 526 transformant by agar dilution method; type: functional
Klebsiella pneumoniae [16] = test: Antimicrobial activity against KPC-3 producing Klebsiella pneumoniae 549 ST 327 expressing beta-lactamase TEM-1 and CTX-M-2 by agar dilution method; type: functional
Klebsiella pneumoniae [17] = test: Antimicrobial activity against KPC-3 producing Klebsiella pneumoniae 549 transformant by agar dilution method; type: functional
Klebsiella pneumoniae [18] = test: Antimicrobial activity against KPC-3 producing Klebsiella pneumoniae 557 transformant by agar dilution method; type: functional
Escherichia coli = test: Antimicrobial activity against Escherichia coli Genehogs by agar dilution method; type: functional
How it was run: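 Carbapenem MICs by agar dilution, interpreted per CLSI. FDA Enterobacteriaceae breakpoints applied: susceptible ≤2 μg/ml, intermediate 4 μg/ml, resistant ≥8 μg/ml. Transformants were made in recipient E. coli GeneHogs with purified plasmid DNA.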

Klebsiella pneumoniae [19] = test: Antimicrobial activity against KPC-3 producing Klebsiella pneumoniae 557 ST 258 expressing beta-lactamase TEM-1 by agar dilution method
Klebsiella pneumoniae [20] = test: Antimicrobial activity against carbapenem-resistant KPC-2 producing Klebsiella pneumoniae 365 ST 376 expressing beta-lactamase SHV-1, CTX-M-15 and OXA-4 by agar dilution method

Structure (SMILES) | MIC (Klebsiella pneumoniae [1]) | MIC (Klebsiella pneumoniae [2]) | MIC (Klebsiella pneumoniae [3]) | MIC (Klebsiella pneumoniae [4]) | MIC (Klebsiella pneumoniae [5]) | MIC (Klebsiella pneumoniae [6]) | MIC (Klebsiella pneumoniae [7]) | MIC (Klebsiella pneumoniae [8]) | MIC (Klebsiella pneumoniae [9]) | MIC (Klebsiella pneumoniae [10]) | MIC (Klebsiella pneumoniae [11]) | MIC (Klebsiella pneumoniae [12]) | MIC (Klebsiella pneumoniae [13]) | MIC (Klebsiella pneumoniae [14]) | MIC (Klebsiella pneumoniae [15]) | MIC (Klebsiella pneumoniae [16]) | MIC (Klebsiella pneumoniae [18]) | MIC (Escherichia coli) | MIC (Klebsiella pneumoniae [19]) | MIC (Klebsiella pneumoniae [20]) | further results
C[C@@H](O)[C@H]1C(=O)N2C(C(=O)O)=C(S[C@@H]3CN[C@H](C(=O)Nc4cccc(C(=O)O)c4)C3)[C@H](C)[C@H]12 | 128 µg/mL (≈ 269 µM) | 8 µg/mL (≈ 16.8 µM) | 64 µg/mL (≈ 135 µM) | 4 µg/mL (≈ 8.41 µM) | 64 µg/mL (≈ 135 µM) | 8 µg/mL (≈ 16.8 µM) | 128 µg/mL (≈ 269 µM) | 8 µg/mL (≈ 16.8 µM) | 8 µg/mL (≈ 16.8 µM) | 128 µg/mL (≈ 269 µM) | 2 µg/mL (≈ 4.21 µM) | 128 µg/mL (≈ 269 µM) | 4 µg/mL (≈ 8.41 µM) | 64 µg/mL (≈ 135 µM) | 8 µg/mL (≈ 16.8 µM) | 32 µg/mL (≈ 67.3 µM) | 4 µg/mL (≈ 8.41 µM) | 0.012 µg/mL (≈ 0.0252 µM) | 256 µg/mL (≈ 538 µM) | 64 µg/mL (≈ 135 µM) | MIC (Klebsiella pneumoniae [17]): 4 µg/mL (≈ 8.41 µM)
NCC[C@H](O)C(=O)N[C@@H]1C[C@H](N)[C@@H](O[C@H]2O[C@H](CN)[C@@H](O)[C@H](O)[C@H]2O)[C@H](O)[C@H]1O[C@H]1O[C@H](CO)[C@@H](O)[C@H](N)[C@H]1O [AMIKACIN] | < 2 µg/mL | 8 µg/mL (≈ 13.7 µM) | 4 µg/mL (≈ 6.83 µM) | 16 µg/mL (≈ 27.3 µM) | 16 µg/mL (≈ 27.3 µM) | > 64 µg/mL | 32 µg/mL (≈ 54.6 µM) | 32 µg/mL (≈ 54.6 µM) | < 2 µg/mL | 8 µg/mL (≈ 13.7 µM) | 16 µg/mL (≈ 27.3 µM) | 8 µg/mL (≈ 13.7 µM) | 16 µg/mL (≈ 27.3 µM) | 4 µg/mL (≈ 6.83 µM) | 8 µg/mL (≈ 13.7 µM) | < 2 µg/mL | < 2 µg/mL | < 2 µg/mL | 32 µg/mL (≈ 54.6 µM) | 4 µg/mL (≈ 6.83 µM) | –
C[C@H]1[C@H](NC(=O)/C(=N\OC(C)(C)C(=O)O)c2csc(N)n2)C(=O)N1S(=O)(=O)O [AZTREONAM] | > 64 µg/mL | 32 µg/mL (≈ 73.5 µM) | > 64 µg/mL | 32 µg/mL (≈ 73.5 µM) | > 64 µg/mL | > 64 µg/mL | > 64 µg/mL | > 64 µg/mL | > 64 µg/mL | > 64 µg/mL | 64 µg/mL (≈ 147 µM) | > 64 µg/mL | > 64 µg/mL | > 64 µg/mL | > 64 µg/mL | > 64 µg/mL | > 64 µg/mL | < 1 µg/mL | > 64 µg/mL | > 64 µg/mL | MIC (Klebsiella pneumoniae [17]): > 64 µg/mL
CC(C)(O/N=C(\C(=O)N[C@@H]1C(=O)N2C(C(=O)[O-])=C(C[n+]3ccccc3)CS[C@H]12)c1csc(N)n1)C(=O)O [CEFTAZIDIME] | 16 µg/mL (≈ 29.3 µM) | 16 µg/mL (≈ 29.3 µM) | > 64 µg/mL | > 64 µg/mL | 16 µg/mL (≈ 29.3 µM) | 16 µg/mL (≈ 29.3 µM) | 16 µg/mL (≈ 29.3 µM) | 16 µg/mL (≈ 29.3 µM) | 16 µg/mL (≈ 29.3 µM) | > 64 µg/mL | 16 µg/mL (≈ 29.3 µM) | > 64 µg/mL | 16 µg/mL (≈ 29.3 µM) | > 64 µg/mL | 16 µg/mL (≈ 29.3 µM) | 16 µg/mL (≈ 29.3 µM) | > 64 µg/mL | < 1 µg/mL | > 64 µg/mL | > 64 µg/mL | MIC (Klebsiella pneumoniae [17]): > 64 µg/mL
CO/N=C(\C(=O)N[C@@H]1C(=O)N2C(C(=O)O)=C(CSc3nc(=O)c(O)nn3C)CS[C@H]12)c1csc(N)n1 [CEFTRIAXONE] | 16 µg/mL (≈ 28.9 µM) | 32 µg/mL (≈ 57.7 µM) | > 64 µg/mL | > 64 µg/mL | 16 µg/mL (≈ 28.9 µM) | 32 µg/mL (≈ 57.7 µM) | > 64 µg/mL | 32 µg/mL (≈ 57.7 µM) | – | > 64 µg/mL | 16 µg/mL (≈ 28.9 µM) | > 64 µg/mL | 8 µg/mL (≈ 14.4 µM) | > 64 µg/mL | 32 µg/mL (≈ 57.7 µM) | > 64 µg/mL | 32 µg/mL (≈ 57.7 µM) | < 1 µg/mL | > 64 µg/mL | > 64 µg/mL | MIC (Klebsiella pneumoniae [17]): 32 µg/mL (≈ 57.7 µM)
